Laboratory results published in article PMC3210016 (Cancer research, 2010).

Experiments:
[1] = tested on: HCC2429 cells; assay: Apoptosis screen of peptide library; assay type: cell-based, human; settings: representative experiment, Figure 1A, quadruplicate
Method in brief: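 A library of 155 peptides (5–15 residues) spanning the 34 EGF-like repeats of the Notch3 ECD was screened. HCC2429 and HeLa cells were seeded at 3,000 cells per well in 384-well format. Annexin V Alexa Fluor 680 (1:2,200 in RPMI) and peptide solution (0.1 mg/ml in RPMI before addition) were added. After overnight incubation, fluorescence was read on an FMAT 8100 HTS system, in quadruplicate per peptide.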

[2] = tested on: HCC2429 cells; assay: Apoptosis assay; assay type: cell-based, human; settings: HCC2429, 24 hours, serum-free RPMI, flow cytometry; Figure 2D
Method in brief: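 HCC2429 cells were exposed for 24 hours in serum-free RPMI to Notch3 ECD-derived peptides or peptide–Fc fusion proteins. The concentration was not given. Apoptotic fraction was measured with an Annexin V-FITC kit on a flow cytometer, with a γ-secretase inhibitor as positive control. Comparisons used the Wilcoxon rank-sum test, with significance at P < 0.05.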

| Substance | Induction of apoptosis (fluorescence, FMAT 8100 HTS) [1] | Apoptosis (Annexin V-FITC) [2] |
| --- | --- | --- |
| CLNGGS [Peptide N132] | induced apoptosis | – |
| CVCVNGWTGES [Peptide N17] | – | highest apoptotic activity |
| CATAV [Peptide N102] | induced apoptosis | – |
| CFHGAT [Peptide N103] | induced apoptosis | – |
